Consider 14 compounds from ChEMBL document CHEMBL3044979, “Microbiologically active Mannich bases derived from 1,2,4-triazoles. The effect of C-5 substituent on antibacterial activity” (2013).

One assay has as its system Escherichia coli. Briefly: Antibacterial activity against Escherichia coli ATCC 25922 assessed as growth inhibition by broth microdilution method. The class given is functional, organism-based. In short, it runs like this: (§1)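 Preliminary screen: 10 µl of each bacterial suspension spotted on Mueller-Hinton agar containing compound at 1,000 µg ml⁻¹, then incubated 37 °C for 18 h. Inocula were prepared in sterile saline at 0.5 McFarland (150 × 10⁶ CFU ml⁻¹). Compounds were dissolved in DMSO stocks and diluted twofold in Mueller-Hinton broth, final 3.91–1,000 µg ml⁻¹. MIC read in µg ml⁻¹ (CLSI 2008), with ampicillin, cefuroxime and vancomycin as reference agents.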

A further assay deals with Micrococcus luteus. The assay can be described thus: Antibacterial activity against Micrococcus luteus ATCC 10240 assessed as growth inhibition by broth microdilution method. The class given is functional. A digest of the protocol:
as §1

The subject of the next assay is Bacillus cereus. Briefly: Antibacterial activity against Bacillus cereus ATCC 10876 assessed as growth inhibition by broth microdilution method. It is filed as functional. A digest of the protocol:
as §1

In the next assay the test system is Bacillus subtilis. The assay can be described thus: Antibacterial activity against Bacillus subtilis ATCC 6633 assessed as growth inhibition by broth microdilution method. It is filed as functional. In short, it runs like this:
as §1

The subject of assay [1] is Staphylococcus epidermidis. Briefly: Antibacterial activity against Staphylococcus epidermidis ATCC 12228 assessed as growth inhibition by broth microdilution method. The class given is functional. A digest of the protocol: as §1
For assay [2], the system named is Staphylococcus aureus. Briefly: Antibacterial activity against Staphylococcus aureus 14001 assessed as growth inhibition by broth microdilution method. The class given is functional. A digest of the protocol:
as §1

Another assay concerns Pseudomonas aeruginosa. The assay can be described thus: Antibacterial activity against Pseudomonas aeruginosa ATCC 9027 assessed as growth inhibition by broth microdilution method. The class given is functional, organism-based. A digest of the protocol:
as §1

Assay [3] has as its system Staphylococcus aureus. The assay can be described thus: Antibacterial activity against Staphylococcus aureus ATCC 25923 assessed as growth inhibition by broth microdilution method. It is filed as functional. In short, it runs like this: as §1
In a further assay the test system is Proteus mirabilis. The assay can be described thus: Antibacterial activity against Proteus mirabilis ATCC 12453 assessed as growth inhibition by broth microdilution method. It is filed as functional, organism-based. A digest of the protocol: as §1
The test system of a further assay is Klebsiella pneumoniae. Briefly: Antibacterial activity against Klebsiella pneumoniae ATCC 13883 assessed as growth inhibition by broth microdilution method. It is filed as functional, organism-based. In short, it runs like this:
as §1

Activity calls are given as the source filed them. The rule behind the calls is not given here.

On to `S=c1n(CN2CCCC2)nc(-c2ccccc2)n1-c1ccc(Br)cc1`, for which the “growth inhibition (GI)” value with Escherichia coli, in the assay with Pseudomonas aeruginosa, in the assay with Proteus mirabilis and in the assay on Klebsiella pneumoniae was “inactive” throughout. The MBC in the assay with Micrococcus luteus is 1000 µg/mL; in the assay with Bacillus cereus, above 1000 µg/mL; in the assay on Bacillus subtilis, 1000 µg/mL; in assay [1], above 1000 µg/mL; in the assay on Staphylococcus aureus [2] it was above 1000 µg/mL; in the assay on Staphylococcus aureus [3], above 1000 µg/mL. The MIC worked out at 500 µg/mL in the assay on Micrococcus luteus; 1000 µg/mL with Bacillus cereus; 500 µg/mL in the assay on Bacillus subtilis; 1000 µg/mL in assay [1]; 1000 µg/mL in the assay on Staphylococcus aureus [2]; 1000 µg/mL in the assay with Staphylococcus aureus [3].

For `S=c1n(CN2CCCCC2)nc(-c2cccc(Cl)c2)n1-c1ccc(Br)cc1`, the “growth inhibition (GI)” value in the assay on Escherichia coli, in the assay with Pseudomonas aeruginosa, in the assay on Proteus mirabilis and in the assay with Klebsiella pneumoniae was “inactive” each time. The MBC in the assay on Micrococcus luteus is above 1000 µg/mL; with Bacillus cereus, 1000 µg/mL; with Bacillus subtilis it was 1000 µg/mL; in assay [1], above 1000 µg/mL; in the assay with Staphylococcus aureus [3] it was above 1000 µg/mL. Moreover, the MIC in the assay on Micrococcus luteus stood at 31.2 µg/mL; in the assay on Bacillus cereus, 62.5 µg/mL; in the assay with Bacillus subtilis, 62.5 µg/mL; in [1], 62.5 µg/mL; in the assay with Staphylococcus aureus [3], 31.2 µg/mL.

Regarding `CCN(CC)Cn1nc(-c2cccc(Cl)c2)n(-c2ccc(Br)cc2)c1=S`, the “growth inhibition (GI)” value with Escherichia coli, in the assay on Pseudomonas aeruginosa, in the assay with Proteus mirabilis and in the assay on Klebsiella pneumoniae was “inactive” in each case. Besides, the MBC in the assay on Micrococcus luteus was 500 µg/mL; in the assay on Bacillus cereus, above 1000 µg/mL; in the assay on Bacillus subtilis, 500 µg/mL; in [1], above 1000 µg/mL; with Staphylococcus aureus [3], above 1000 µg/mL. Besides, the MIC in the assay with Micrococcus luteus came to 31.2 µg/mL; with Bacillus cereus, 62.5 µg/mL; in the assay on Bacillus subtilis, 62.5 µg/mL; in assay [1], 62.5 µg/mL; with Staphylococcus aureus [3] it was 31.2 µg/mL.

In the case of `S=c1n(CN2CCOCC2)nc(-c2ccc(Cl)cc2)n1-c1ccc(Br)cc1`, the “growth inhibition (GI)” value in the assay on Escherichia coli, in the assay on Pseudomonas aeruginosa, in the assay with Proteus mirabilis and in the assay on Klebsiella pneumoniae was “inactive” in each case. Also, the minimal bactericidal concentration (MBC) in the assay on Micrococcus luteus was above 1000 µg/mL; with Bacillus cereus, above 1000 µg/mL; in the assay on Bacillus subtilis it was 125 µg/mL; in assay [1], 1000 µg/mL; in the assay with Staphylococcus aureus [2], above 1000 µg/mL; in the assay on Staphylococcus aureus [3] it was 1000 µg/mL. Moreover, the MIC was found to be 62.5 µg/mL in the assay on Micrococcus luteus; 62.5 µg/mL with Bacillus cereus; 125 µg/mL in the assay on Bacillus subtilis; 62.5 µg/mL in assay [1]; 125 µg/mL in the assay with Staphylococcus aureus [2]; 62.5 µg/mL in the assay with Staphylococcus aureus [3].

With `S=c1n(CN2CCOCC2)nc(-c2cccc(Cl)c2)n1-c1ccc(Br)cc1`, the “growth inhibition (GI)” value in the assay on Escherichia coli, in the assay with Pseudomonas aeruginosa, in the assay with Proteus mirabilis and with Klebsiella pneumoniae was “inactive” throughout. Also, the MBC was 500 µg/mL with Micrococcus luteus; above 1000 µg/mL in the assay on Bacillus cereus; 1000 µg/mL with Bacillus subtilis; above 1000 µg/mL in [1]; above 1000 µg/mL in the assay on Staphylococcus aureus [3]. For the same compound, the MIC was found to be 31.2 µg/mL in the assay on Micrococcus luteus; 62.5 µg/mL in the assay on Bacillus cereus; 62.5 µg/mL in the assay on Bacillus subtilis; 125 µg/mL in assay [1]; 31.2 µg/mL in the assay with Staphylococcus aureus [3].

Consider `S=c1n(CN2CCCC2)nc(-c2ccc(Cl)cc2)n1-c1ccc(Br)cc1`, for which the “growth inhibition (GI)” value with Escherichia coli, with Pseudomonas aeruginosa, in the assay on Proteus mirabilis and in the assay on Klebsiella pneumoniae was “inactive” each time. Besides, the MBC is 250 µg/mL in the assay on Micrococcus luteus; above 1000 µg/mL in the assay with Bacillus cereus; 125 µg/mL in the assay with Bacillus subtilis; 1000 µg/mL in assay [1]; 1000 µg/mL in the assay on Staphylococcus aureus [2]; 500 µg/mL in the assay with Staphylococcus aureus [3]. For the same compound, the minimal inhibitory concentration (MIC) in the assay with Micrococcus luteus stood at 7.81 µg/mL; in the assay with Bacillus cereus, 31.2 µg/mL; in the assay with Bacillus subtilis, 63 µg/mL; in assay [1], 31 µg/mL; in the assay on Staphylococcus aureus [2], 62.5 µg/mL; with Staphylococcus aureus [3], 31.2 µg/mL.

For `S=c1n(CN2CCCC2)nc(-c2ccccc2Cl)n1-c1ccc(Br)cc1`, the “growth inhibition (GI)” value with Escherichia coli, in the assay with Pseudomonas aeruginosa, with Proteus mirabilis and in the assay with Klebsiella pneumoniae was “inactive” each time. The minimum bactericidal concentration (MBC) in the assay with Micrococcus luteus is 1000 µg/mL; in the assay with Bacillus cereus it was above 1000 µg/mL; in the assay on Bacillus subtilis it was 125 µg/mL; in [1], 500 µg/mL; with Staphylococcus aureus [2], 500 µg/mL; in the assay on Staphylococcus aureus [3], 500 µg/mL. For the same compound, the MIC was determined as 62.5 µg/mL in the assay on Micrococcus luteus; 62.5 µg/mL in the assay with Bacillus cereus; 15.6 µg/mL with Bacillus subtilis; 31.2 µg/mL in [1]; 125 µg/mL with Staphylococcus aureus [2]; 31.2 µg/mL with Staphylococcus aureus [3].

Turning to `S=c1n(CN2CCCCC2)nc(-c2ccccc2Cl)n1-c1ccc(Br)cc1`, the “growth inhibition (GI)” value with Escherichia coli, in the assay with Pseudomonas aeruginosa, in the assay with Proteus mirabilis and in the assay with Klebsiella pneumoniae was “inactive” each time. Also, the MBC (in the assay on Micrococcus luteus; in the assay on Bacillus cereus; in the assay with Bacillus subtilis; in assay [1]; in the assay with Staphylococcus aureus [2]; with Staphylococcus aureus [3]) was above 1000 µg/mL throughout. The MIC in the assay with Micrococcus luteus was determined as 500 µg/mL; in the assay on Bacillus cereus, 1000 µg/mL; with Bacillus subtilis, 250 µg/mL; in assay [1] it was 1000 µg/mL; in the assay with Staphylococcus aureus [2] it was 500 µg/mL; in the assay with Staphylococcus aureus [3], 500 µg/mL.

With `S=c1n(CN2CCOCC2)nc(-c2ccccc2Cl)n1-c1ccc(Br)cc1`, the “growth inhibition (GI)” value in the assay with Escherichia coli, in the assay on Pseudomonas aeruginosa, in the assay on Proteus mirabilis and in the assay on Klebsiella pneumoniae was “inactive” each time. The MBC in the assay on Micrococcus luteus is 250 µg/mL; with Bacillus cereus it was above 1000 µg/mL; with Bacillus subtilis, 250 µg/mL; in [1], 500 µg/mL; with Staphylococcus aureus [2], 500 µg/mL; in the assay on Staphylococcus aureus [3], 500 µg/mL. The MIC with Micrococcus luteus was determined as 62.5 µg/mL; in the assay with Bacillus cereus it was 125 µg/mL; with Bacillus subtilis it was 125 µg/mL; in [1], 125 µg/mL; in the assay on Staphylococcus aureus [2], 250 µg/mL; with Staphylococcus aureus [3], 125 µg/mL.

With `CCN(CC)Cn1nc(-c2ccc(Cl)cc2)n(-c2ccc(Br)cc2)c1=S`, the “growth inhibition (GI)” value in the assay on Escherichia coli, in the assay on Pseudomonas aeruginosa, with Proteus mirabilis and with Klebsiella pneumoniae was “inactive” throughout. Also, the MBC with Micrococcus luteus is 62.5 µg/mL; in the assay with Bacillus cereus, 250 µg/mL; with Bacillus subtilis, 500 µg/mL; in [1] it was 250 µg/mL; in the assay with Staphylococcus aureus [2], 250 µg/mL; with Staphylococcus aureus [3], 250 µg/mL. Moreover, the MIC in the assay on Micrococcus luteus was determined as 15.6 µg/mL; with Bacillus cereus, 31.2 µg/mL; in the assay with Bacillus subtilis, 31.2 µg/mL; in assay [1], 31.2 µg/mL; in the assay on Staphylococcus aureus [2], 62.5 µg/mL; in the assay on Staphylococcus aureus [3], 31.2 µg/mL.

For `CC1(C)S[C@@H]2[C@H](NC(=O)[C@H](N)c3ccccc3)C(=O)N2[C@H]1C(=O)O` [AMPICILLIN], the MIC in the assay on Bacillus cereus is 62.5 µg/mL.

With `S=c1n(CN2CCCC2)nc(-c2cccc(Cl)c2)n1-c1ccc(Br)cc1`, the “growth inhibition (GI)” value in the assay with Escherichia coli, in the assay on Pseudomonas aeruginosa, with Proteus mirabilis and with Klebsiella pneumoniae was “inactive” throughout. Further, the MBC was above 1000 µg/mL in the assay with Micrococcus luteus; above 1000 µg/mL with Bacillus cereus; 500 µg/mL in the assay with Bacillus subtilis; above 1000 µg/mL in [1]; above 1000 µg/mL in the assay on Staphylococcus aureus [3]. The MIC was 62.5 µg/mL in the assay on Micrococcus luteus; 62.5 µg/mL in the assay with Bacillus cereus; 62.5 µg/mL in the assay on Bacillus subtilis; 250 µg/mL in assay [1]; 31.2 µg/mL in the assay on Staphylococcus aureus [3].

Regarding `CN[C@H](CC(C)C)C(=O)N[C@H]1C(=O)N[C@@H](CC(N)=O)C(=O)N[C@H]2C(=O)N[C@H]3C(=O)N[C@H](C(=O)N[C@H](C(=O)O)c4cc(O)cc(O)c4-c4cc3ccc4O)[C@H](O)c3ccc(c(Cl)c3)Oc3cc2cc(c3O[C@@H]2O[C@H](CO)[C@@H](O)[C@H](O)[C@H]2O[C@H]2C[C@](C)(N)[C@H](O)[C@H](C)O2)Oc2ccc(cc2Cl)[C@H]1O` [VANCOMYCIN], in the assay with Staphylococcus aureus [2], the MBC came out at 3.91 µg/mL and the MIC amounted to 0.98 µg/mL.

For `CO/N=C(\C(=O)N[C@@H]1C(=O)N2C(C(=O)O)=C(COC(N)=O)CS[C@H]12)c1ccco1` [CEFUROXIME], the MIC amounted to 0.98 µg/mL with Micrococcus luteus; 31.2 µg/mL in the assay with Bacillus cereus; 15.6 µg/mL in the assay with Bacillus subtilis; 0.24 µg/mL in [1]; 0.49 µg/mL in the assay with Staphylococcus aureus [3].
